These results are taken from ChEMBL document CHEMBL3593239, “PABA/NO lead optimization: Improved targeting of cytotoxicity to glutathione S-transferase P1-overexpressing cancer cells” (Bioorg Med Chem, 2015).

Calls of active or inactive are those of the source. No cut-off for these calls is given here.

The subject of one data set is U-937. As to the kind of experiment: Cytotoxicity against human U937 cells assessed as growth inhibition after 72 hrs by MTT assay. It counts as functional, cell-based. As to conditions: U-937, 72 h. The procedure, abridged: (§1)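 HL-60 and U937 cells from ATCC, grown per supplier protocol, seeded and exposed to increasing concentrations for 72 h. Viability was read with a Promega assay run per the manufacturer's protocol. Six repeats per concentration, three independent experiments. IC50 derived by curve fitting.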
In general terms: Tetrazolium dyes change colour on reduction, which living cells bring about.

In data set [1] the target is T1, Glutathione S-transferase A1 (Homo sapiens, UniProt P08263).
T1 sequence (P08263 whole entry): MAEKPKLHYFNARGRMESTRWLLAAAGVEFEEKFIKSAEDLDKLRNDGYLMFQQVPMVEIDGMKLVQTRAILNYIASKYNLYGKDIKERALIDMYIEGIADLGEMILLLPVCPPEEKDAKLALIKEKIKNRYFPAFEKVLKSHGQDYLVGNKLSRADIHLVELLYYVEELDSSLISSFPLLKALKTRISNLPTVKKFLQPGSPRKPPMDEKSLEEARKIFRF
As to the kind of experiment: Drug metabolism in phosphate buffer assessed as ratio of GSTA1 (unknown origin)-mediated (S)-2-amino-5-((R)-1-(carboxymethylamino)-3-(4-cyano-5-hydroxy-2-nitrophenylthio)-1-oxopropan-2-ylamino)-5-oxopentanoic acid formation from nitric oxide release pathway to GSTA1 (unknown origin)-mediated (Z)-1-(4-cyano-5-hydroxy-2-nitrophenoxy)-3,3-dimethyltriaz-1-ene 2-oxide formation from nitric oxide retained pathway at 1 uM at pH 7.4 at 37 degC after 30 mins by LC-MS/MS analysis in presence of GSH. In kind it is ADME. As to conditions: pH 7.4, 0.5 h. The procedure, abridged:
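Products analysed by LC–MS. The ratio is the NO-release-pathway product over the NO-retained-pathway phenolic product.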

The target in data set [2] is T2, Glutathione S-transferase P (Homo sapiens, UniProt P09211). As to the kind of experiment: Drug metabolism in phosphate buffer assessed as formation of GSTP1 (unknown origin)-mediated (S)-2-amino-5-((R)-1-(carboxymethylamino)-3-(4-cyano-5-(4-(methylamino)benzoyloxy)-2-nitrophenylthio)-1-oxopropan-2-ylamino)-5-oxopentanoic acid at 1 uM at pH 7.4 at 37 degC after 1 to 30 mins by LC-MS/MS analysis in presence of GSH. In kind it is ADME. As to conditions: pH 7.4, 1 µM. The procedure, abridged: (§2)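 Test compound at 1 µM reacted with 4 mM GSH containing 4 nM GSTP1 in 0.1 M phosphate, pH 7.4, at 37 °C. Products identified by LC–MS traces taken at 60 s and 30 min.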

Data set [3] concerns HL-60. As to the kind of experiment: Induction of apoptosis in human HL60 cells assessed as activation of caspase 8 at 10 uM after 24 hrs by Western blot analysis. In kind it is functional, cell-based. (In general: In western blotting, separated proteins are transferred to a membrane and probed.)
In data set [4] the target is T2, Glutathione S-transferase P. The data set can be described thus: Prodrug conversion in phosphate buffer assessed as GSTP1 (unknown origin)-mediated nitric oxide release […] measured per mol of compound at pH 7.4 at 37 degC by chemiluminescence assay in presence of GSH. In kind it is ADME.
Data set [5] has as its system HL-60. The data set can be described thus: Cytotoxicity against human HL60 cells assessed as growth inhibition after 72 hrs by MTT assay. It counts as functional, cell-based. As to conditions: HL-60, 72 h. An outline of the steps: as §1
For data set [6], the system named is HL-60. As to the kind of experiment: Induction of SAPK/JNK phosphorylation in human HL-60 cells at 5 to 20 uM after 24 hrs by Western blot analysis.
The nature of data set [7]: Stability of the compound in phosphate buffer assessed as first-order initial rate constant for hydrolysis at pH 7.4 at 37 degC by HPLC trapping method. In kind it is physicochemical.
Data set [8] deals with HL-60. As to the kind of experiment: Induction of apoptosis in human HL60 cells assessed as activation of caspase 7 at 10 uM after 24 hrs by Western blot analysis. It counts as functional, cell-based.
The nature of data set [9]: Stability of the compound in phosphate buffer assessed as pseudo-first order rate constant at pH 7.4 at 37 degC by HPLC trapping method in presence of GSH. In kind it is physicochemical.
A short description of data set [10]: Stability of the compound in phosphate buffer assessed as first-order initial rate constant for hydrolysis at pH 7.4 at 25 degC by HPLC trapping method. It counts as physicochemical.
Data set [11] addresses T2, Glutathione S-transferase P. As to the kind of experiment: Prodrug conversion in phosphate buffer assessed as GSTP1 (unknown origin)-mediated nitric oxide release at 1 uM at pH 7.4 at 37 degC after 1 to 30 mins by LC/MS-MS analysis. It counts as ADME. As to conditions: pH 7.4, 1 µM. The procedure, abridged:
as §2

Data set [12] has the same target. As to the kind of experiment: Drug metabolism in human HL-60 cells assessed as GSTP1-mediated metabolite formation at 1 uM after 10 mins by LC-MS/MS analysis. It counts as ADME, cell-based. As to conditions: hl-60, 10 min. An outline of the steps:
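HL-60 cells plated in flasks and incubated overnight at 37 °C, then treated with 1 µM compound for varying times. Cells broken by two freeze (−80 °C)/thaw (37 °C) cycles in 0.1% formic acid/acetonitrile 3:7. Precipitate spun out at 14,000g for 15 min. Supernatant filtered and analysed by LC–MS/MS on C18 with acetonitrile/water/0.1% formic acid gradient and ESI-QTOF detection.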

Data set [13] relates to HL-60. As to the kind of experiment: Induction of apoptosis in human HL60 cells assessed as cleavage of PARP at 10 uM after 24 hrs by Western blot analysis. In kind it is functional, cell-based.

T2 sequence (P09211 whole entry): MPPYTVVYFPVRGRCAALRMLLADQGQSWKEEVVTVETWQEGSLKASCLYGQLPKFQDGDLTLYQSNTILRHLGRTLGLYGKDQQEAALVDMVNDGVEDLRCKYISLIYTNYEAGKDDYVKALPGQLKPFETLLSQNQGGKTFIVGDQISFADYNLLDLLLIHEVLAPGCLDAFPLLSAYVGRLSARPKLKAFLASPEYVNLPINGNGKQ

The IC50 is the midpoint of a concentration-inhibition curve. In the case of `CNc1ccc(C(=O)Oc2cc(O/N=[N+](\[O-])N(C)C)c([N+](=O)[O-])cc2C#N)cc1`, the IC50 came out at 6.5 µM with U-937 and 9 µM in the data set on HL-60 [5]. Moreover, the Ratio in data set [1] is given as 1. Also, the Drug metabolism entry in [2], in data set [11] and in data set [12] was “metabolite_detected” each time. For the same molecule, the result in the data set on HL-60 [3], with HL-60 [6], with HL-60 [8] and in the data set with HL-60 [13] was Active. Moreover, in [4], the NO yield was over 1.9 mol/mol. Also, the K in data set [7] was determined as 1.1 ×10⁻⁴ /s; in data set [9] it was 5.1 ×10⁻³ /s; in [10], 0.3 ×10⁻⁵ /s.
